One molecule from PMC10981011 (Synthetic and Systems Biotechnology, 2024) can be followed below.

Each structure is given as a SMILES string.

For data set [1], the system named is Mak1 (microbiome-derived acarbose kinase 1). The data set is described as follows: In vitro reaction of Mak1. Format: in vitro ADME, human microbiome. To be noted: 10 μM Mak1, 0.5 mM substrate, 2 mM ATP, 30 °C, 2 h. The gist of the method: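 Mak1 expressed in E. coli Origami B (DE3) (1 mM IPTG, 16 °C, 18 h) and purified on Ni-NTA. Reactions used 100 mM Tris-HCl pH 7.0, 10 mM MgCl₂, 2 mM ATP, 10 μM Mak1 and 0.5 mM test compound. They ran at 30 °C for 2 h and were stopped with 2 volumes methanol. Control used heat-inactivated Mak1 (95 °C, 30 min). Phosphorylated product detected by LC-MS on an SB-Aq column.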

Data set [2] concerns Apg (acarbose-preferred glucosidase). The data set is described as follows: In vitro reaction of Apg. Format: in vitro ADME, Klebsiella grimontii TD1. To be noted: 10 μM Apg, 1 mM substrate, 37 °C, 2 h.

For the molecule `C[C@H]1O[C@H](O[C@H]2[C@H](O)[C@@H](O)[C@@H](O[C@H]3[C@H](O)[C@@H](O)C(O)O[C@@H]3CO)O[C@@H]2CO)[C@H](O)[C@@H](O)[C@@H]1N[C@H]1C=C(CO)[C@@H](O)[C@H](O)[C@H]1O` (some centres unmarked) [Acarbose], the “Phosphorylation by Mak1 (detection of phosphorylated product)” value in data set [1] is given as “catalyzed the conversion of acarbose to O-7-phosphoryl-acarbose”. Further, the “Hydrolysis by Apg” value in data set [2] is given as “completely converted”.
